The source of these data is PMC5064183 (Annals of Dermatology, 2016).

Experiment [1] relates to Melan-a mouse melanocytes. Briefly: Melanin content assay in Melan-a cells. Format: cell-based. To be noted: αMSH (10 nM) induced Melan-a cells (Fig. 6B). The method in brief: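 Immortal non-tumorigenic mouse melanocytes kept in RPMI 1640 with 10% FBS, 1% penicillin/streptomycin and 200 nM TPA at 37℃, 10% CO2, subcultured every 4th day. Melanin content measured under αMSH (10 nM) stimulation and expressed as % of untreated control alongside MTT viability. Mean±SD; unpaired t-test.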

Experiment [2] relates to B16F10 mouse melanoma cells. The experiment in a line: Melanin content assay in B16F10 cells. The experiment is classed as cell-based. To be noted: αMSH (10 nM) induced B16F10 melanoma cells (Fig. 6A). The method in brief: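 B16F10 cells grown in DMEM with 10% FBS and 1% penicillin/streptomycin at 37℃, 5% CO2, under αMSH (10 nM) stimulation. Seeded in 12-well plates for 24 h, refed and held 48 h in triplicate cultures, then trypsinised. Washed twice in PBS, lysed in 1 N NaOH/10% DMSO at 80℃ for 1 h; absorbance 405 nm versus untreated cells. Mean±SD; unpaired t-test.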

The test system of experiment [3] is Mushroom tyrosinase (EC 1.14.18.1). The experiment in a line: In vitro mushroom tyrosinase assay. Format: biochemical. The method in brief:
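Mushroom tyrosinase (EC 1.14.18.1), enzyme stock 1,100 units/ml (0.516 mg/ml) in 0.1 M phosphate buffer, mixed with phosphate buffer, test compound or reference inhibitor, and 5 mM L-dopa solution. Incubated 10 min at 37℃; dopachrome read at 475 nm. % inhibition = (ΔAcontrol−ΔAsample)/ΔAcontrol×100; IC50 = concentration giving 50% inhibition. Triplicate wells; experiments run at least three times; mean±SD, unpaired t-test.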

Take `OC[C@H]1O[C@@H](Oc2ccc(O)cc2)[C@H](O)[C@@H](O)[C@@H]1O` [Arbutin, hydroquinone-beta-D-glucopyranoside]: the “effect on melanin content (in words)” value in experiment [1] and in experiment [2] was “inhibited melanin content” each time.

For the molecule KA-CDPGYIGSR [KA-CR9], in experiment [3] (5, 10, 20, 40, and 80 µM (Fig. 4, 5)), the “dose dependence of mushroom tyrosinase inhibition” value was “dose-dependent inhibition”. Also, the “maximum inhibitory effect of tyrosinase activity” value in experiment [3] (in vitro tyrosinase screening, as restated in the discussion) is recorded as 84%.
